Test results published in ChEMBL document CHEMBL1124569, “5-HT1A-receptor antagonism: N-alkyl derivatives of (R)-(-)-8,11-dimethoxynoraporphine” (J Med Chem, 1989).
Activity calls are given as the source filed them. No cut-off for these calls is given here.

Experiments:
[1] = test system: Felis catus; test: Minimum effective dose administered intravenously for decrease in arterial pressure in cat heart; type: functional; settings: Artery, iv, read-out: MED
Summary of the method: (§1)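 Cats anesthetized with pentobarbital sodium (30 mg/kg ip), intubated and ventilated, with bilateral vagotomy and atropine sulfate 200 μg/kg. Compound given iv via femoral vein, doses up to 1 mg/kg. Femoral arterial pressure and heart rate were recorded continuously. The right postganglionic cardioaccelerator nerve was stimulated at 2 Hz, 5 ms, 20 V.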

[2] = species: Rattus norvegicus; test: Ability of compound to induce behavioral changes in rat; type: functional; settings: read-out: MED
Summary of the method: (§2)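 Rats dosed subcutaneously and observed for locomotor activity and serotonin syndrome signs (flat body posture, forepaw extension and padding, abducted hindlimbs, forebody tremor). Antagonism was tested by giving the compound 15 min before subcutaneous 8-OH-DPAT.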

[3] = test system: Felis catus; test: Minimum effective dose administered intravenously for decrease in heart rate in cat; type: functional; settings: iv, read-out: MED; summary of the method: as §1
[4] = molecular target: T1, 5-hydroxytryptamine receptor 1A (Rattus norvegicus, UniProt P19327); test: Binding affinity of compound against 5-hydroxytryptamine 1A receptor binding site using radioligand [3H]8-OH-DPAT
T1 sequence (P19327 whole entry): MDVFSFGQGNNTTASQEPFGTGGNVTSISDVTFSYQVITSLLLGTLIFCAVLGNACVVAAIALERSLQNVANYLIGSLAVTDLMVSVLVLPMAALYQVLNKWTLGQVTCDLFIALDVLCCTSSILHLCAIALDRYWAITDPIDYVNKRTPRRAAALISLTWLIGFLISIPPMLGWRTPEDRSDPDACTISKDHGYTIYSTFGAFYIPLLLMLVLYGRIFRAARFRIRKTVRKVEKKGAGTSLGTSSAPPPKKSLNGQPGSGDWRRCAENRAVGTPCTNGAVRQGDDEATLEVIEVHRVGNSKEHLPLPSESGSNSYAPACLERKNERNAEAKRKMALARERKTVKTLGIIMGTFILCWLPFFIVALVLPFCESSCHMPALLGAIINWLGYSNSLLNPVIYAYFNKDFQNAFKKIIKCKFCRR

[5] = species: Rattus norvegicus; test: Ability of compound to induce behavioral changes in rat; Not active; type: functional, organism-based; summary of the method: as §2
[6] = molecular target: D(2) dopamine receptor (Rattus norvegicus, UniProt P61169); test: Binding affinity of compound against Dopamine receptor D2 binding site using radioligand [3H]spiperone
D(2) dopamine receptor, sequence (P61169 whole entry): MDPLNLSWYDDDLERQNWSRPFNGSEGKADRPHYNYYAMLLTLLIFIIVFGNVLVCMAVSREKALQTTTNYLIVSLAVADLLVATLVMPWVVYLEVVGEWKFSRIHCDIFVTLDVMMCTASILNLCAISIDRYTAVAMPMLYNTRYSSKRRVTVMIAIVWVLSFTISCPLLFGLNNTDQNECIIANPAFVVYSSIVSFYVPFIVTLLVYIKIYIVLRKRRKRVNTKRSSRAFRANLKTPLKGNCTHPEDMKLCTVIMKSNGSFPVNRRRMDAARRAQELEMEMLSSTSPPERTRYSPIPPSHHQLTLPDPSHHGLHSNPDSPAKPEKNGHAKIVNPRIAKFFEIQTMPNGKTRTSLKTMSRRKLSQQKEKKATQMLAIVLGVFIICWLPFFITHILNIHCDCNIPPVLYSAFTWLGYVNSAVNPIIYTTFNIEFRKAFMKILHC

`CN1CCc2cccc3c2[C@H]1Cc1ccc(O)c(O)c1-3` [APOMORPHINE] showed a minimal effective dose [1] of 0.01 mg/kg, a minimal effective dose [2] of 1 mg/kg and a minimal effective dose [3] of 0.01 mg/kg.
`CCCN1CCc2cccc3c2[C@H]1Cc1c(OC)ccc(OC)c1-3` was tested, and the Ki [4] was 240 nM, the minimal effective dose [1] was greater than 1 mg/kg and the MED [5] was “inactive”. It also gave a minimal effective dose [3] greater than 1 mg/kg and a Ki [6] of 770 nM.
`CCCN(CCC)C1CCc2cccc(O)c2C1` (stereo not drawn) [8-OH-DPAT] gave a minimal effective dose [1] of 0.01 mg/kg, a minimal effective dose [2] of 0.5 mg/kg and a minimal effective dose [3] of 0.01 mg/kg. For the same molecule, the Ki [6] was 3500 nM.
`O=C(CCCN1CCC2(CC1)C(=O)NCN2c1ccccc1)c1ccc(F)cc1` [SPIPERONE] showed a Ki [4] of 30 nM.
`COc1ccc(OC)c2c1C[C@@H]1c3c(cccc3-2)CCN1C` was tested, and the Ki [4] was 8.6 nM, the minimal effective dose [1] was greater than 1 mg/kg and the minimal effective dose [2] was 5 mg/kg. The minimal effective dose [3] was greater than 1 mg/kg and the Ki [6] was 210 nM.
